Consider twelve compounds from ChEMBL document CHEMBL5036345, “Identification of a dual acting SARS-CoV-2 proteases inhibitor through in silico design and step-by-step biological characterization” (Eur J Med Chem, 2021).

Where a SMILES comes first, the peptide text is derived from it. [ ]: non-standard residue; d: D form. The star is where a group is joined. AllylGly = C=CC[C@H](N)C(=O)O; Boc = CC(C)(C)OC(=O)*; NHBn = c1ccc(CN*)cc1; NHtBu = CC(C)(C)N*; ClAc = O=C(CCl)*

In data set [1] the test system is SARS-CoV-2. Kind of data set: Antiviral activity against Severe acute respiratory syndrome coronavirus 2 UC-1075 infected in African green monkey Vero cells assessed as reduction in plaque formation measured after 5 days by microscopic analysis. Format: functional, organism-based. As to conditions: Severe acute respiratory syndrome coronavirus 2, UC-1075, Vero, 120 h.

Data set [2] deals with Vero. Kind of data set: Cytotoxicity against African green monkey Vero cells assessed as reduction in cell viability by coulter counter method. In kind it is cell-based. As to conditions: chlorocebus sabaeus. The method in brief: (§1)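 Vero cells were treated with a compound dilution series in DMEM 2% FCS for 5 days at 37 °C, in parallel with the antiviral assay. MCC is the lowest concentration giving a microscopically detectable change in morphology. CC50 is the concentration halving cell number in mock-infected cultures, counted by Coulter counter.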

A short description of data set [3]: Cytotoxicity against African green monkey Vero cells assessed as effect on cell morphology by microscopic analysis. In kind it is cell-based. Particulars: chlorocebus sabaeus. In outline: as §1
Data set [4] concerns SARS-CoV-2. Briefly: Antiviral activity against Severe acute respiratory syndrome coronavirus 2 UC-1074 infected in African green monkey Vero cells assessed as reduction in plaque formation measured after 5 days by microscopic analysis. In kind it is functional, organism-based. Particulars: Severe acute respiratory syndrome coronavirus 2, UC-1074, Vero, 120 h.
Data set [5] concerns the target Spike glycoprotein (Severe acute respiratory syndrome coronavirus 2, UniProt P0DTC2). Kind of data set: Binding affinity to CM5 sensor chip immobilized SARS-CoV-2 spike glycoprotein assessed as dissociation constant by SPR analysis. In outline: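 Spike protein (1.25 μM in 10 mM sodium acetate, pH 4.59) was amine-coupled to about 11500 RU, with the first channel as reference. Running buffer was 10× diluted HBS-P plus 5% DMSO. Compounds at 0.75–100 μM were injected at 25 °C and 20 μL/min, with 90 s association and 600 s dissociation. Runs were in triplicate; KD came from a global 1:1 fit.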
For orientation: SPR reads the build-up and loss of mass on a sensor chip optically.

Data set [6] is described as follows: Inhibition of SARS CoV-2 papain-like protease using Z-Arg-Leu-Arg-Gly-Gly-AMC as substrate preincubated for 30 mins followed by substrate addition and measured after 50 mins by multimode plate reader method. Also on record: species or system Severe acute respiratory syndrome coronavirus 2.
Data set [7] can be described thus: Inhibition of SARS CoV-2 main protease using DABCYL-KTSAVLQ1SGFRKM-E(EDANS)-NH2 as substrate preincubated for 30 mins followed by substrate addition and measured after 4 hrs by multimode microplate reader assay. Further details: species or system Severe acute respiratory syndrome coronavirus 2.

For `CCC(CC)COC(=O)[C@H](C)N[P@](=O)(OC[C@H]1O[C@@](C#N)(c2ccc3c(N)ncnn23)[C@H](O)[C@@H]1O)Oc1ccccc1`, the EC50 in data set [1] worked out at 0.61 µM; in data set [4], 0.87 µM. Also, in data set [2], the half-maximal cytotoxic concentration (CC50) is over 40 µM. For the same compound, the MCC in data set [3] was over 40 µM.

Regarding `COC(=O)c1ccc2c(c1)c(CN(CCc1ccc(-c3ccccc3)cc1)Cc1ccccc1)cn2CC(C)C`, the half-maximal effective concentration (EC50) in data set [1] turned out to be 0.44 µM; in data set [4] it was 5.98 µM. Also, the Kd in data set [5] worked out at 3.26 µM. The 50% cytotoxic concentration (CC50) in data set [2] was 31.5 µM. In addition, the IC50 in data set [6] and in data set [7] was over 25 µM each time. Also, the MCC in data set [3] was determined as 100 µM.

`C#CC[C@H](NCc1ccccc1)C(=O)N[C@@H](Cc1c[nH]c2ccccc12)C(=O)NCc1ccc(-c2ccccc2)cc1`: the concentration for a half-maximal effect (EC50) in data set [1] came out at 10.9 µM; in data set [4] it was 8.94 µM. Besides, the CC50 in data set [2] turned out to be 51.5 µM. For the same compound, the IC50 in data set [6] is over 25 µM; in data set [7], 2.86 µM. In data set [3], the MCC was at least 100 µM.

With `C#CC[C@H](NCCC)C(=O)N[C@@H](Cc1c[nH]c2ccccc12)C(=O)NCc1ccc(-c2ccccc2)cc1`, the EC50 in data set [1] and in data set [4] was over 20 µM each time. In addition, the CC50 in data set [2] is 42.4 µM. For the same compound, the IC50 is over 25 µM in data set [6] and 22.7 µM in data set [7]. Besides, the MCC in data set [3] is over 100 µM.

With `CC(C)(C)NC(=O)[C@H](Cc1c[nH]c2ccccc12)NC(=O)[C@H](Cc1ccccc1)NCc1ccc(-c2ccccc2)cc1`, the figures for the EC50 in data set [1] and in data set [4] were 2.01 µM and 2.19 µM, respectively. In addition, the Kd in data set [5] was determined as 19 µM. The CC50 in data set [2] was 1.49 µM. The IC50 in data set [6] and in data set [7] was over 25 µM throughout. In data set [3], the MCC is over 100 µM.

For the compound `C#CC[C@H](NC(=O)OC(C)(C)C)C(=O)N(Cc1ccccc1)Cc1cn(C)c2ccc(C(=O)OC)cc12`, the concentration for a half-maximal effect (EC50) in data set [1] stood at 20 µM; in data set [4], 4 µM. For the same compound, in data set [5], the Kd came out at 11.4 µM. Moreover, the CC50 in data set [2] was 8.09 µM. In addition, the IC50 in data set [6] and in data set [7] was over 25 µM throughout. The MCC in data set [3] came out at 100 µM.

`C=CC[C@H](NC(=O)CCl)C(=O)N[C@@H](Cc1c[nH]c2ccccc12)C(=O)NCc1ccccc1` (ClAc-[AllylGly]-Trp-NHBn): the concentration for a half-maximal effect (EC50) was 1.37 µM in data set [1] and 0.32 µM in data set [4]. Moreover, the equilibrium dissociation constant (Kd) in data set [5] was over 25 µM. In addition, in data set [2], the CC50 amounted to 38.7 µM. The figures for the IC50 in data set [6] and in data set [7] were 0.67 µM and 1.72 µM, respectively. Moreover, in data set [3], the MCC came to 100 µM.

Consider `C#CC[C@H](NCc1ccc(-c2ccccc2)cc1)C(=O)N[C@@H](Cc1c[nH]c2ccccc12)C(=O)NC(C)(C)C`, for which the concentration giving a half-maximal response (EC50) in data set [1] and in data set [4] was over 4 µM each time. For the same compound, the Kd in data set [5] was over 25 µM. Moreover, the CC50 in data set [2] turned out to be 4.67 µM. In addition, the half-inhibitory concentration (IC50) in data set [6] and in data set [7] was over 25 µM throughout. Further, the MCC in data set [3] turned out to be 20 µM.

On to `CC(C)C[C@H](NCc1ccc(-c2ccccc2)cc1)C(=O)N[C@@H](Cc1c[nH]c2ccccc12)C(=O)NC(C)(C)C`, for which the EC50 in data set [1] and in data set [4] was over 4 µM each time. Besides, in data set [5], the equilibrium dissociation constant (Kd) is over 25 µM. Besides, in data set [2], the CC50 amounted to 10.6 µM. The half-inhibitory concentration (IC50) in data set [6] was over 25 µM; in data set [7], 1.73 µM. Further, in data set [3], the MCC turned out to be 20 µM.

Take `C=CC[C@H](NCc1ccccc1)C(=O)N[C@@H](Cc1c[nH]c2ccccc12)C(=O)NCc1ccc(-c2ccccc2)cc1`: the EC50 in data set [1] is over 20 µM; in data set [4], 63.1 µM. The Kd in data set [5] is over 25 µM. For the same compound, the 50% cytotoxic concentration (CC50) in data set [2] was determined as 78.4 µM. For the same compound, the half-maximal inhibitory concentration (IC50) in data set [6] and in data set [7] was over 25 µM each time. Moreover, the MCC in data set [3] is over 100 µM.

As for `CC(C)C[C@H](NCc1ccc(-c2ccccc2)cc1)C(=O)N[C@@H](Cc1c[nH]c2ccccc12)C(=O)NCc1ccccc1`, the 50% effective concentration (EC50) in data set [1] and in data set [4] was over 4 µM in each case. Moreover, in data set [2], the CC50 worked out at 34.7 µM. In addition, the half-inhibitory concentration (IC50) was over 25 µM in data set [6] and 23.6 µM in data set [7]. Moreover, in data set [3], the MCC was over 20 µM.

As for `CC(C)(C)NC(=O)[C@H](Cc1c[nH]c2ccccc12)NC(=O)[C@@H]1CCCN1C(=O)OC(C)(C)C` (Boc-Pro-Trp-NHtBu), the EC50 in data set [1] and in data set [4] was over 100 µM throughout. Moreover, the dissociation constant Kd in data set [5] is over 25 µM. Besides, in data set [2], the 50% cytotoxic concentration (CC50) was over 100 µM. Moreover, the IC50 in data set [6] is over 25 µM; in data set [7], 5.01 µM. For the same compound, the MCC in data set [3] was over 100 µM.

For orientation: EC50 means the midpoint of the concentration-response curve. As usually defined, the CC50 is the concentration at which the toxic effect on the cells reaches its halfway point. As usually defined, the Kd is the equilibrium constant for the complex coming apart. As usually defined, the IC50 is the concentration that gives 50% inhibition.
